Source: PubChem BioAssay
The list is not random: actives were taken first. Their share in the collection is about 1.2%.
ARNT TACC3 PPI: disruptors of human ARNT/TACC3 interaction; inhibition, % at 9.99 µM; Q9Y6A5; AlphaScreen His-ARNT PAS-B/GST-TACC3 binding, luminescence; TACC3 fragment carries E629A point mutation; hit rate 0.66% among 390,000;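 active means mean inhibition of replicates at least 50% and at least half of replicates each reaching 50%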;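 further: 0% = complete ARNT plus TACC3 wells and 100% = ARNT alone without TACC3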
CaV13 ICDI inh: Primary screen for inhibitors of IQ motif and Ca2+-dependent inactivation inhibitor domain binding in CACNA1D, Förster resonance energy transfer in living cells, … | HEK cells, CFP/YFP FRET ICDI-IQ, plate reader, 10 min; percent FRET-ratio fall versus neutral wells | hit rate 0.098% among 340,000 | inhibition, % at 12.3 µM;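 active means mean replicate inhibition of at least 30% and at least 1% of replicates passing that level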;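 further: 0% = median of the neutral control wells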
CAL PDZ FP-1: blocks peptide binding to the human CAL PDZ domain | purified CAL PDZ, TMR-peptide fluorescence polarization, 1 h | inhibition, % at 24.9 µM | Q9HD26 | AID 602252 | hit rate 0.92% among 300,000;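 active means mean inhibition of at least 30% with at least half of replicates also reaching 30%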;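 further: 0% = DMSO neutral control and 100% = excess unlabeled competitor peptide PRC23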
CAL PDZ FP-2: blocks peptide binding to human CAL PDZ domain. purified CAL PDZ, TMR-peptide fluorescence polarization, 1 h. inhibition, % at 20 µM. hit rate 0.02% among 330,000. AID 504414;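 active means highest replicate inhibition of at least 40%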;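 further: plate controls were DMSO neutral control wells for no effect and unlabeled competitor peptide control wells for full effect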
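Material: tagged CAL PDZ protein CerCALP, purified; buffer or medium: sodium phosphate/NaCl buffer pH 7.4 with TCEP, IgG, Thesit; also added: fluorescent TMR peptide probe; schedule: 1 h incubation at room temperature before polarization reading; technique: fluorescence polarization from S- and P-plane intensities, G-factor corrected; control set: unlabelled peptide and DMSO controls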
Numbers without * were called inactive; . = no result shown; + = active, no number.

SMILES	ARNT TACC3 PPI	CaV13 ICDI inh	CAL PDZ FP-1	CAL PDZ FP-2
Cc1ccc(Nc2cc(C)nn2-c2nc(C)cc(=O)[nH]2)cc1	63*	.	-1	-1
CCC(=O)N1C[C@H](C)[C@@H](OC)CN(C)C(=O)c2ccc(NC(=O)NC(C)C)cc2OC[C@H]1C	-6	.	.	.
Cc1[nH]n(-c2ccccc2)c(=O)c1C(C[N+](=O)[O-])c1ccc(Br)cc1 (stereo not drawn)	48*	-4	0	.
COC(=O)c1ccccc1NC(=O)C1CCN(C(=O)Cc2ccccc2)CC1	-6	-3	.	0
CC1=NN(C(N)=S)C(=O)C1N=Nc1c(C)cc(C)cc1C (stereo not drawn)	12	-3	-1	-2
O=C(CSc1nc2cccnc2n1Cc1ccccc1)NCc1ccco1	-5	-3	65*	.
FC(F)(F)c1ccccc1NC(=S)N1CCCC1	-4	-5	50*	-1
O=C(/C=C/c1cccc2ccccc12)N1CCOCC1	0	-2	49*	-1
CC1CCCCN1CCCNC(=O)c1c(O)nc2ccccn2c1=O (stereo not drawn)	5	-2	5	0
COC(=O)C1=C(C)NC(C)=C(C(=O)OC)C1c1ccco1	-2	-15	91*	-2
COc1ccc(OC)c(-c2c3cc(O)c(=O)cc-3oc3cc(O)c(O)cc23)c1	33	.	57*	87*
C[C@]12c3[nH]c4cc(-c5ccco5)ccc4c3CCN1C(=O)[C@@H](CC(=O)NCCN1CCOCC1)C[C@@H]2C(=O)N1CCCCC1	7	-2	48*	-1
CO[C@H]1CN(C)C(=O)c2cc(NC(=O)Nc3c(C)noc3C)ccc2OC[C@H](C)N(C)C[C@H]1C	-3	.	.	.
Cc1[nH]n(-c2ccccc2)c(=O)c1CCO	1	-5	-1	0
C[C@@H]1CCCCO[C@@H](CN(C)S(=O)(=O)c2ccccc2)[C@H](C)CN([C@H](C)CO)C(=O)c2cc(NC(=O)C3CCCCC3)ccc2O1	-3	.	.	.
COc1ccc(CN(C)C[C@@H]2OCCCC[C@@H](C)Oc3ccc(NS(C)(=O)=O)cc3C(=O)N([C@@H](C)CO)C[C@@H]2C)cc1	-2	.	.	.
COCc1cn(CC[C@@H]2CC[C@H](NC(=O)c3ccncc3)[C@@H](CO)O2)nn1	-12	.	.	.
CS(=O)(=O)c1cccc(-c2nnc(NC(=O)c3ccc(S(=O)(=O)N4CCCC4)cc3)o2)c1	56*	-6	-2	-1
CCCn1nnnc1SCC(=O)N1CCCCC1	-2	-4	14	-3
O=C1NC(=O)/C(=C\c2cn(Cc3ccccc3F)c3ccccc23)N1	2	-6	59*	0
CCOc1ccc(NC(=O)CSc2ccc3nnc(-c4ccccn4)n3n2)cc1	11	-10	1	-1
Cc1cc(C(=O)Nc2cccc3c2O[C@@H](CN(C)S(=O)(=O)c2ccc(Cl)cc2)[C@@H](C)CN([C@H](C)CO)C3=O)n(C)n1	-7	.	.	.
C=CCOc1ccc(/C(O)=C2/C(=O)C(=O)N(CCCN3CCOCC3)C2c2ccccc2)cc1 (stereo not drawn)	-3	.	-4	-1
CCN(CC)c1ccc(NC(=O)Cn2cc3c(n2)CCC(C)C3)c(C)c1 (stereo not drawn)	49*	-9	.	-3
N/C(=N\OC(=O)c1ccccc1Cl)c1ccccn1	-7	-7	.	-1
SMILES	ARNT TACC3 PPI	CaV13 ICDI inh	CAL PDZ FP-1	CAL PDZ FP-2
CCCNc1ncc2c(=O)[nH][nH]c(=O)c2n1	81*	-5	0	1
Cc1ccc(NC(=O)CSCC(=O)Nc2cccc(S(=O)(=O)N3CCCCCC3)c2)cc1	.	-6	.	-1
COC(=O)C(C)Sc1ncnc2c1c(-c1ccccc1)cn2-c1ccc(OC)cc1 (stereo not drawn)	49*	-2	-3	0
COc1ccc2c(c1OC)c(=O)n1c3ccc(OC(C)C(=O)NCCN4CCOCC4)cc3c3ccnc2c31 (stereo not drawn)	9	.	-9	0
O=C(CSc1ccc2nnc(-c3ccccn3)n2n1)Nc1ccccc1	47*	-10	-3	-1
NC(=O)CSc1nnc(-c2ccccn2)n1N	45*	-5	-3	-4
COc1ccc(C2NC(=S)NC3=C2N2CCC3CC2)cc1 (stereo not drawn)	+	-5	2	-6
CC(C)C(=O)OC/C(O)=C(\C#N)c1nc2ccccc2[nH]1	22	-5	-2	0
COc1ccccc1OC(C)C(=O)N1CCc2ccccc21 (stereo not drawn)	-5	-6	0	-2
Cn1cccc1-c1nc2ccc(NC(=O)c3cccs3)cc2[nH]1	36*	-5	1	1
O=C(COc1ccc(F)cc1Br)N1CCN(S(=O)(=O)/C=C/c2ccccc2)CC1	-5	-2	54*	-1
CN1c2ccc(Br)cc2[C@@H]2[C@@H](CCN2C(=O)Nc2cccc(F)c2)[C@@H]1CO	1	.	.	.
O=C1Nc2ccc(Br)cc2C1(O)c1ccccc1 (stereo not drawn)	-16	-2	.	0
COc1cccc(S(=O)(=O)N2C[C@@H](O)COC[C@H]3O[C@@H](CC(=O)N4CCN(C)CC4)CC[C@@H]32)c1	2	.	.	.
COc1cc(/C=N/NC(N)=S)cc(Br)c1OCc1ccccc1F	-24	-3	124*	-1
Cc1cccn2c(=O)c3cc(C(N)=S)c(=N)n(CCCN4CCOCC4)c3nc12	.	+	-4	0
COc1ccc(-c2nc(CS(=O)CC(=O)NC(C)CCc3ccccc3)c(C)o2)cc1OC (stereo not drawn)	-3	-3	45*	0
CN(C(=O)c1cc2ccccc2oc1=O)C1(C)CCS(=O)(=O)C1 (stereo not drawn)	0	-4	47*	-1
O=[N+]([O-])c1cc(-c2cnc3ccccc3n2)ccc1Oc1ccc(Cl)cc1	-18	-5	+	-1
O=S(=O)(N[C@@H]1CC[C@H](CCn2cc(-c3cccc(F)c3)nn2)O[C@@H]1CO)c1ccc(F)cc1	1	.	.	.
COc1cnc(N(C)C)nc1Sc1ccc(Cl)cc1	-6	-3	7	-2
Cc1sc(NC(=O)c2ccco2)c(C(c2cccnc2)N2CCC(C)CC2)c1C (stereo not drawn)	-2	.	43*	0
CCCc1cn(CC[C@@H]2CC[C@H](NC(=O)C3CCCCC3)[C@@H](CO)O2)nn1	13	.	.	.
CN(C)NC(=S)Nc1ccc2nc(-c3ccccn3)c(-c3ccccn3)nc2c1	73*	.	-4	-1
CC(Oc1cccc(Br)c1)C(=O)NNC(=O)c1ccccn1 (stereo not drawn)	.	.	-4	-1
O=C(NC1CC1)C1=C[C@@H](C2CCCCC2)C[C@@H](OCCCCO)O1	-8	-10	-3	-1
